Screens as filed in PubChem BioAssay.
TRPC4 block – TRPC4 (mouse) channel inhibition. B-score at 10 µM. Q9QUQ5. AID 2247. HEK293 TRPC4beta/mu-opioid, DAMGO-evoked Fluo4 calcium flux; active compounds read low. 0.39% of 300,000 active;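 active = B-score over 3 SD under the library average, no early fluorescence shift, positive overall ratio signal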
Target sequence (Q9QUQ5 whole entry, looked up): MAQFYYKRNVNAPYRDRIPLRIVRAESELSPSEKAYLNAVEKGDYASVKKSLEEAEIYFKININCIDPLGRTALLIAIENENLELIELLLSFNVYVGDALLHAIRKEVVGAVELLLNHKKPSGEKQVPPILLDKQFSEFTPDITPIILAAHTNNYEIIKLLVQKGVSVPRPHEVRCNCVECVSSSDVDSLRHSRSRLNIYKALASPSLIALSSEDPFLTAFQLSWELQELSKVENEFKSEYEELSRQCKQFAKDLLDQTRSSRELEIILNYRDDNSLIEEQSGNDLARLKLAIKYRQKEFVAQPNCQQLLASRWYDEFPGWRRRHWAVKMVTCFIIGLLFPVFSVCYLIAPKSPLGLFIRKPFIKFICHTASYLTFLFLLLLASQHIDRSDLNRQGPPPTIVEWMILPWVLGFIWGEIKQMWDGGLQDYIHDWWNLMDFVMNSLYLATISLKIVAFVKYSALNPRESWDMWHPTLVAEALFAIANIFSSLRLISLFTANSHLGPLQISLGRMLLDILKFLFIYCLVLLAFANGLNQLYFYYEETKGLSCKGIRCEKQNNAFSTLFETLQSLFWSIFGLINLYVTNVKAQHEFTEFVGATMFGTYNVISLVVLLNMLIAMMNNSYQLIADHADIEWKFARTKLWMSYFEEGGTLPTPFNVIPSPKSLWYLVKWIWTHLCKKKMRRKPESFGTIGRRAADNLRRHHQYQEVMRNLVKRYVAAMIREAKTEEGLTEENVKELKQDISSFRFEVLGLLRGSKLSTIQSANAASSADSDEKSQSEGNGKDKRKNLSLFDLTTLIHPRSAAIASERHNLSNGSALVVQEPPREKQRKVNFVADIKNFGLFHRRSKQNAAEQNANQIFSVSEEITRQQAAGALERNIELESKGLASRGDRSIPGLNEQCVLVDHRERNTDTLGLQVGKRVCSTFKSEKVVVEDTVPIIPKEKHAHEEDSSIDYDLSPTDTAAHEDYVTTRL
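test system = HEK293 cells with stable TRPC4beta plus mu-opioid receptor expression | detection = Fluo4 Ca2+ flux fluorescence | read-out = integrated fluorescence ratio relative to baseline, converted to per-well B score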
TRPC6 activator – activators of mouse TRPC6 channel; Q61143; HEK293-TRPC6 membrane potential dye fluorescence; active compounds read high; B-score at 10 µM; 0.13% of 310,000 active; AID 2550;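 active = B-score of the integrated fluorescence ratio above library mean plus 3 SD, and starting fluorescence ratio within library mean plus 5 SD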;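 note: higher score means more depolarization so channel activation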
TRPC4 agonist – TRPC4 (mouse) channel activation. AID 2237. B-score at 10 µM. 0.49% of 310,000 active. HEK293 TRPC4beta/mu-opioid, Fluo4 calcium fluorescence; active compounds read high. Q9QUQ5;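 active = B-score above 5 SD of library B-scores, and initial fluorescence ratio not above library mean plus 5 SD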;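 note: positive B-score marks a calcium rise read as TRPC4 activation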
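Assay system – TRPC4beta and mu-opioid receptor HEK293 stable cells · Measured by – Fluo4 fluorescence, kinetic · Schedule – dye loading 45 min room temperature, 110 s kinetic read · Read-out – B-scored integrated calcium fluorescence ratio · Controls – buffer and maximal DAMGO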
TRPC6 inh – blocks the mouse TRPC6 cation channel | Q61143 | HEK293-TRPC6, membrane potential dye, ACh-evoked depolarization; active compounds read low | B-score at 10 µM | 1.1% of 310,000 active | AID 2553;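 active = B-score under library mean minus 3 SD, initial fluorescence not abnormally high, positive integrated signal ratio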;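 note: B-score derived from integrated fluorescence ratio over the kinetic read; more negative B-score means stronger inhibition of depolarization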
TRPC4 potent – allosteric potentiators of mouse TRPC4 channel | Q9QUQ5 | HEK293 TRPC4beta/mu-opioid, DAMGO EC20, Fluo-4 Ca2+ flux; active compounds read high | B-score at 10 µM | 0.42% of 310,000 active;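 active = B-score of calcium response area above 5 SD of library B-scores, with initial fluorescence ratio within 5 SD of library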;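 note: B-score of integrated fluorescence ratio over time as area under calcium response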
Kir21 inh – inhibitors of mouse Kir2.1 inward-rectifier potassium channel. P35561. HEK293-Kir2.1, FluxOR thallium flux fluorescence; active compounds read low. B-score at 10 µM. 0.85% of 310,000 active. AID 1672;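 active = fluorescence ratio B-score at or below minus 3 SD of library scores, with starting-brightness B-score within 2 SD, cut at about -4.2 in these data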;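 note: channel flux triggered by added potassium and thallium sulfate stimulus; B-score of peak minus minimum fluorescence over baseline after thallium stimulus; more negative B-score means stronger Kir2.1 block with less thallium influx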
TRPC4 sel inh 2 – second selectivity test of TRPC6 inhibitors: effect on mouse TRPC4; shares compounds with TRPC6 inh; HEK293 TRPC4/MOR, membrane potential dye fluorescence; channel activated by saturating DAMGO dose; inhibition, % at 10 µM; 42% of 920 active;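 active = compounds whose fluorescence signal differed from control wells by over 3 SD, either direction, in both duplicate plates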
TRPC4 spec – tests whether TRPC6 inhibitors also affect mouse TRPC4; shares compounds with TRPC6 inh; 61% of 920 active; AID 2777; HEK293 TRPC4/mu-opioid, membrane potential fluorescence; activity change, negative = inhibition, % at 10 µM;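 active = rise or fall in signal beyond 3 SD of buffer-only wells in both replicate plates, either sign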;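 note: integrated kinetic ratio of fluorescence range over baseline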
HEK293 MPD ctr 2-1 – parental HEK293 nonspecific activity of TRPC6 inhibitors, second screen. shares compounds with TRPC6 inh. parental HEK293 membrane potential dye fluorescence; maximal acetylcholine challenge after compound addition. signal change vs control, % at 10 µM. 31% of 920 active;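 active = membrane potential signal moving either way by over 3 SD of the maximum-effect control, in both duplicate plates, meaning non-specific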
HEK293 MPD ctr-1 – checks TRPC6 inhibitor effects in parental HEK293 cells | membrane potential signal change, % at 10 µM | shares compounds with TRPC6 inh | 60% of 920 active | parental HEK293 membrane potential dye fluorescence;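 active = membrane potential signal shifting up or down by more than 3 SD of buffer-only wells, on both duplicate plates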
HEK293 MPD ctr-2 – parental HEK293 nonspecific activity of TRPC6 modulators. shares compounds with TRPC6 inh. membrane potential dye fluorescence. membrane potential signal change, % at 10 µM. 51% of 2,400 active;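 active = membrane potential signal moves up or down beyond 5 SD from buffer-only wells, on both duplicate plates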
HEK293 MPD ctr 2-2 – second check of TRPC6 modulator effects in parental HEK293 cells; 14% of 2,400 active; membrane potential dye fluorescence; after compound, maximal acetylcholine stimulation; inhibition, % at 10 µM; AID 488926; shares compounds with TRPC6 inh;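 active = membrane potential signal drops by more than 5 SD from the mean control signal, in both duplicate plates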;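 note: plate controls were acetylcholine ECmax control wells for no effect and buffer only wells for full effect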
TRPC4 ctr mod – mouse TRPC4 off-target activity of TRPC6 modulators. AID 488927. percent change from control (negative = decrease, positive = increase), % at 10 µM. shares compounds with TRPC6 inh. HEK293 TRPC4/mu-opioid, membrane potential fluorescence. 69% of 2,400 active;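 active = membrane potential signal moved up or down beyond 5 SD of buffer control wells, in both duplicate plates, actives on both sides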;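 note: plate controls were assay buffer wells for no effect and DAMGO maximal-effect wells for full effect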
TRPC4/MOR inh 2 – mouse TRPC4 off-target activity of TRPC6 modulators, second screen; shares compounds with TRPC6 inh; HEK293 TRPC4/mu-opioid, membrane potential dye fluorescence; stimulated with maximal-effect DAMGO; inhibition, % at 10 µM; 55% of 2,400 active;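 active = drop in membrane potential signal beyond 5 SD of the control wells in both duplicate plates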;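 note: TRPC4 counter screen for TRPC6 hits run under conditions tuned for TRPC6 not TRPC4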
TRPC6 block conf – mouse TRPC6 inhibitor confirmation; HEK293-TRPC6, membrane potential dye, ACh-evoked depolarization; inhibition, % at 10 µM; 43% of 3,300 active; shares compounds with TRPC6 inh;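 active = fluorescence ratio falls more than 5 SD below the full-stimulation control mean, in both duplicate runs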;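 note: integrated fluorescence ratio of peak minus minimum over baseline after agonist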
TRPC6 act conf – mouse TRPC6 activator confirmation | shares compounds with TRPC6 inh | HEK293-TRPC6 membrane potential dye fluorescence, FDSS | activation, % at 10 µM | 11% of 2,800 active;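 active = ratio signal rise beyond 5 SD above unstimulated control wells' mean, seen in both duplicate runs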;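 note: plate controls were buffer EC0 wells for no effect and acetylcholine ECmax response for full effect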
* hit, by the source's call. This is a sample that favours compounds with a hit; in the whole collection about 2.9% have one here.

`CCOC(=O)c1c(N=CN(C)C)c2cc([N+](=O)[O-])cnc2n1C` gave TRPC4 block inactive, TRPC6 activator inactive, TRPC4 agonist inactive, TRPC6 inh -5.67*, TRPC4 potent inactive, Kir21 inh 0.35, HEK293 MPD ctr-2 -146.0%*, HEK293 MPD ctr 2-2 inactive, TRPC4 ctr mod -23.0%*, TRPC4/MOR inh 2 43.5%*, TRPC6 block conf 54.5%* and TRPC6 act conf inactive.
For O=C(Nc1ccc(Cl)cc1Cl)c1ccc2c(=O)n3c(nc2c1)CCC3 the results were TRPC4 block inactive, TRPC6 activator inactive, TRPC4 agonist 59*, TRPC6 inh -5.1*, TRPC4 potent inactive, Kir21 inh -0.29, HEK293 MPD ctr-2 276.5%*, HEK293 MPD ctr 2-2 114.5%*, TRPC4 ctr mod 34.0%*, TRPC4/MOR inh 2 inactive and TRPC6 block conf inactive.
CN(C)CCNC(=O)c1ccc2c(c1)N(Cc1ccc(F)cc1)CCS2 was read as TRPC4 block inactive, TRPC6 activator inactive, TRPC4 agonist inactive, TRPC6 inh -6.41*, TRPC4 potent inactive, Kir21 inh -2.63, HEK293 MPD ctr-2 inactive, HEK293 MPD ctr 2-2 inactive, TRPC4 ctr mod inactive, TRPC4/MOR inh 2 73.5%*, TRPC6 block conf 66.0%* and TRPC6 act conf inactive.
Screening COc1ccc(NC(=O)Nc2cc(C(C)(C)C)on2)cc1OC returned TRPC4 block inactive, TRPC6 activator inactive, TRPC4 agonist inactive, TRPC6 inh inactive, TRPC4 potent inactive and Kir21 inh -0.3.
`CSc1ccccc1NC(=O)c1ccccc1N(Cc1ccccc1)S(C)(=O)=O` gave TRPC4 block inactive, TRPC6 activator inactive, TRPC4 agonist inactive, TRPC6 inh -5.15*, TRPC4 potent inactive, Kir21 inh 0.03, HEK293 MPD ctr-2 141.5%*, HEK293 MPD ctr 2-2 inactive, TRPC4 ctr mod 29.5%*, TRPC4/MOR inh 2 inactive and TRPC6 block conf inactive.
`Cc1ccc(S(=O)(=O)N(Cc2ccc(F)cc2)Cc2ccco2)cc1` gave TRPC4 block inactive, TRPC6 activator inactive, TRPC4 agonist inactive, TRPC6 inh inactive, TRPC4 potent inactive and Kir21 inh -0.7.
`Cc1ccc(-c2nnc(N(C)C(=O)c3cccnc3)s2)cc1` gave TRPC4 block inactive, TRPC6 activator inactive, TRPC4 agonist inactive, TRPC6 inh inactive, TRPC4 potent inactive and Kir21 inh -1.71.
Screening CN(CC(O)COc1c(F)cc(Br)cc1F)C1CCCCC1 (stereo not drawn) returned TRPC4 block inactive, TRPC6 activator inactive, TRPC4 agonist inactive, TRPC6 inh inactive, TRPC4 potent inactive and Kir21 inh -2.01.
`CCOc1cc(N2CCOCC2)c(OCC)cc1NC(=O)Cc1cccc(OC)c1` gave TRPC4 block inactive, TRPC6 activator inactive, TRPC4 agonist inactive, TRPC6 inh inactive, TRPC4 potent inactive and Kir21 inh 0.37.
`CC(C)NCC(O)COc1cccc2ccccc12` (stereo not drawn) gave TRPC4 block inactive, TRPC6 activator inactive, TRPC4 agonist inactive, TRPC6 inh inactive, TRPC4 potent inactive and Kir21 inh -0.47.
Screening Cc1ccc(C)c(NC(=S)NCCN(C2CCCCC2)C2CCCC2)c1 returned TRPC4 block inactive, TRPC6 activator inactive, TRPC4 agonist inactive, TRPC6 inh -5.23*, TRPC4 potent inactive, Kir21 inh -0.71, HEK293 MPD ctr-2 172.5%*, HEK293 MPD ctr 2-2 inactive, TRPC4 ctr mod 32.5%*, TRPC4/MOR inh 2 48.0%* and TRPC6 block conf inactive.
For CCOC(=O)c1c[nH]c2c(C)ccc(Cl)c2c1=O the results were TRPC4 block inactive, TRPC6 activator inactive, TRPC4 agonist inactive, TRPC6 inh -7.62*, TRPC4 potent inactive, Kir21 inh 0.77, HEK293 MPD ctr-2 -303.0%*, HEK293 MPD ctr 2-2 inactive, TRPC4 ctr mod -41.5%*, TRPC4/MOR inh 2 53.0%*, TRPC6 block conf 60.0%* and TRPC6 act conf inactive.
Screening CCN(CC(=O)NCC1CCCO1)S(=O)(=O)c1ccc2ccccc2c1 (stereo not drawn) returned TRPC4 block inactive, TRPC6 activator inactive, TRPC4 agonist inactive, TRPC6 inh inactive, TRPC4 potent inactive and Kir21 inh -2.29.
For CCOC(=O)C1(CCOC)CCN(C/C=C/c2ccccc2OC)CC1 the results were TRPC4 block inactive, TRPC6 activator inactive, TRPC4 agonist inactive, TRPC6 inh inactive, TRPC4 potent inactive and Kir21 inh 0.39.
For N=c1c(C(=O)NCc2ccco2)cc2c(=O)n3ccccc3nc2n1C1CCCC1 the results were TRPC4 block inactive, TRPC6 activator inactive, TRPC4 agonist inactive, TRPC6 inh -5.3*, TRPC4 potent inactive, Kir21 inh -0.18, HEK293 MPD ctr-2 -71.5%*, HEK293 MPD ctr 2-2 inactive, TRPC4 ctr mod -32.5%*, TRPC4/MOR inh 2 37.0%*, TRPC6 block conf 45.5%* and TRPC6 act conf inactive.
